Among the data in ChEMBL document CHEMBL3352404, “Lower homologues of ahpatinin, aspartic protease inhibitors, from a marine Streptomyces sp” (J Nat Prod, 2014) are IC50 values, retold here.

Starred links: 1 amine or outer side, 2 acyl side, 3 side chain; linkers in the order of their positions; H or OH if unused. Non-standard residues stand in square brackets, D forms with d. Residues, ends and D or L forms follow the SMILES beside them. *: point of attachment. Ahppa(3S,4S) = O=C(C[C@H](O)[C@H](Cc1ccccc1)N[*:1])[*:2]; Sta = CC(C)C[C@H](N)[C@@H](O)CC(=O)O; Isobutyryl = CC(C)C(=O)*; Propionyl = CCC(=O)*

The target in one assay is Cathepsin B (Bos taurus, UniProt P07688). In words: Inhibition of bovine spleen cathepsin B using Z-Arg-Arg-AMC as substrate after 30 mins by fluorescence assay. In outline: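 Enzyme stock 1 unit/mL in 50 mM MES pH 6.0 with 0.1% Brij-35, diluted 100-fold in the same buffer before use. Test sample was mixed with diluted enzyme and 25 μM Z-Arg-Arg-AMC (substrate solution in DMSO, pre-mixing level) and incubated 37 °C for 30 min. Released AMC was read by fluorescence, excitation 345 nm, emission 440 nm.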

Assay [1] in a line: Inhibition of porcine gastric mucosa pepsin using MOCAc-Ala-Pro-Ala-Lys-Phe-Phe-Arg-Leu-Lys (Dnp)-NH2 as substrate after 20 mins by fluorescence assay. The arrangement: species or system Sus scrofa. In a few lines:
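Test solution in MeOH was diluted into 0.1 M ammonium formate buffer pH 3.0. Pepsin solution (1 μg/mL in the buffer) was added, then 10 μM fluorogenic substrate solution (pre-mixing level). The mixture was incubated 30 °C for 20 min. Released MOCAc-Ala-Pro-Ala-Lys-Phe was read by fluorescence, excitation 328 nm, emission 393 nm.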

Consider `CC(=O)N[C@H](C(=O)N[C@H](C(=O)N[C@@H](CC(C)C)[C@@H](O)CC(=O)N[C@@H](C)C(=O)N[C@@H](Cc1ccccc1)[C@@H](O)CC(=O)O)C(C)C)C(C)C` (Ac-VV[Sta]A-{Ahppa(3S,4S)}), for which the results for the concentration for half-maximal inhibition (IC50) (against Cathepsin B; in assay [1]) were 15 µM and 0.011 µM, respectively.

With `CC(C)C[C@H](NC(=O)[C@@H](NC(=O)[C@@H](NC(=O)C(C)C)C(C)C)C(C)C)[C@@H](O)CC(=O)N[C@@H](C)C(=O)N[C@@H](Cc1ccccc1)[C@@H](O)CC(=O)O` (Isobutyryl-VV[Sta]A-{Ahppa(3S,4S)}), it took 26 µM to reach half-maximal inhibition on Cathepsin B (IC50).

Turning to `CC(C)C[C@H](NC(=O)[C@H](C)NC(=O)C[C@H](O)[C@H](CC(C)C)NC(=O)[C@@H](NC(=O)[C@@H](NC(=O)C(C)C)C(C)C)C(C)C)[C@@H](O)CC(=O)O` (Isobutyryl-VV[Sta]A[Sta]-OH), the concentration for half-maximal inhibition (IC50) (commonly the midpoint of a concentration-inhibition curve) at Cathepsin B came to 29 µM.

On to `CCC(=O)N[C@H](C(=O)N[C@H](C(=O)N[C@@H](CC(C)C)[C@@H](O)CC(=O)N[C@@H](C)C(=O)N[C@@H](Cc1ccccc1)[C@@H](O)CC(=O)O)C(C)C)C(C)C` (Propionyl-VV[Sta]A-{Ahppa(3S,4S)}), for which the IC50 worked out at 25 µM at Cathepsin B and 0.05 µM in assay [1].

Take `CCC(=O)N[C@H](C(=O)N[C@H](C(=O)N[C@@H](CC(C)C)[C@@H](O)CC(=O)N[C@@H](C)C(=O)N[C@@H](CC(C)C)[C@@H](O)CC(=O)O)C(C)C)C(C)C` (Propionyl-VV[Sta]A[Sta]-OH): the IC50 is 10 µM at Cathepsin B and 0.018 µM in assay [1].

Take `CC(=O)N[C@H](C(=O)N[C@H](C(=O)N[C@@H](CC(C)C)[C@@H](O)CC(=O)N[C@@H](C)C(=O)N[C@@H](CC(C)C)[C@@H](O)CC(=O)O)C(C)C)C(C)C` [ACETYLPEPSTATIN]: the figures for the IC50 (against Cathepsin B; in assay [1]) were 17 µM and 0.011 µM, respectively.
